What was measured:
[1] = test system: HCV genotype 1 (GT-1); settings: triple combination with Peg-IFN/RBV, genotype-1 naive patients; cited from earlier work
[2] = test system: HCV GT-1a H77 subgenomic replicon; assay: Stable HCV GT-1a H77 subgenomic replicon assay; assay type: cell-based, Hepatitis C virus; settings: for Plasma Shift fold: EC50 with 40% human serum vs without, GT-1a and GT-1b
[3] = test system: HCV GT-1b Con1 subgenomic replicon; assay: Stable HCV GT-1b Con1 subgenomic replicon assay; assay type: cell-based, Hepatitis C virus
[4] = test system: HCV GT-1b Con1 subgenomic replicon; settings: genotype not given; cited from earlier work
[5] = test system: GT-1b Con1 transient replicon with NS5B clinical isolates; assay: Transient HCV replicon assay, panel of GT-1b NS5B clinical isolates; assay type: cell-based; settings: Hepatitis C virus, GT1B, read-out: mean EC50, GT 1b panel, geometric mean
[6] = Pharmacokinetics in rat; assay type: in vivo, Male Wistar/Han (CRL:WI) rats; settings: male, Wistar/Han (CRL:WI), plasma, po
[7] = Pharmacokinetics in dog; assay type: in vivo, Male beagle dogs; settings: male, beagle, plasma, po
Procedure, shortened: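 Male beagle dogs with free access to food and water received a single oral dose of test compound by gavage in 2% Klucel LF in water. Blood was collected into EDTA tubes at typically 0.25, 0.5, 1, 2, 4, 6, 8 and 24 h post-dose. Plasma concentrations were measured by LC/MS/MS after protein precipitation with acetonitrile.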

Structure (SMILES): CC(C)(C)NC(=O)N[C@H](C(=O)N1C[C@H]2[C@@H]([C@H]1C(=O)NC(CC1CCC1)C(=O)C(N)=O)C2(C)C)C(C)(C)C (stereo partly drawn) [Boceprevir]
- SVR rates [1]: ≤ 68%

Structure (SMILES): COc1c(/C=C/c2ccc(NS(C)(=O)=O)cc2)cc(-c2cc(F)c[nH]c2=O)cc1C(C)(C)C [Compound 7, reference compound]
- EC50 ([2]; Hepatitis C virus, GT1A, read-out: GT-1a EC50): 8 nM
- EC50 ([3]; Hepatitis C virus, GT1B, read-out: GT-1b EC50): 3 nM
- activity in the HCV subgenomic replicon assay [4]: single digit nM

Structure (SMILES): CC(C)(C)c1cc(-c2cc(F)c[nH]c2=O)c2ncc(-c3ccc(NS(C)(=O)=O)cc3)cc2c1 [Compound 34]
- drop in activity ([2]; desmethoxy analog vs 33, replicon GT-1a and GT-1b): 4-to 6 fold

Structure (SMILES): COc1c(C(C)(C)C)cc(-n2ccc(=O)[nH]c2=O)c2ncc(-c3ccc(NS(C)(=O)=O)cc3)cc12 [Compound 35, N-[4-[6-tert-Butyl-8-(2,4-dioxopyrimidin-1-yl)-5-methoxy-3-quinolyl]phenyl] methanesulfonamide]
- Plasma Shift fold [2]: 1.7–2.2 fold

Structure (SMILES): COc1c(C(C)(C)C)cc(-n2ccc(=O)[nH]c2=O)c2ccc(-c3ccc(NS(C)(=O)=O)cc3)cc12 [Compound 36, N-[4-[7-tert-Butyl-5-(2,4-dioxopyrimidin-1-yl)-8-methoxy-2-naphthyl]phenyl] methanesulfonamide]
- increase in potency against both genotypes with respect to quinoline 35 ([2]; replicon GT-1a and GT-1b): 2- to 3 fold

Structure (SMILES): COc1c(C(C)(C)C)cc(-c2ccc[nH]c2=O)c2ncc(-c3ccc(NS(C)(=O)=O)cc3)cc12 [Compound 39, N-[4-[6-tert-Butyl-5-methoxy-8-(2-oxo-1H-pyridin-3-yl)-3-quinolyl]phenyl] methanesulfonamide]
- Plasma Shift fold [2]: 0.8–3.5 fold

Structure (SMILES): COc1ccc(-c2cc(C(C)(C)C)c(OC)c3cc(-c4ccc(NS(C)(=O)=O)cc4)cnc23)c(=O)[nH]1 [Compound 41, N-[4-[6-tert-Butyl-5-methoxy-8-(6-methoxy-2-oxo-1H-pyridin-3-yl)-3-quinolyl]phenyl] methanesulfonamide]
- improvement in the 40% HS replicon assay ([2]; vs lead compound 7): 6 fold
- EC50 [5]: 0.26 nM
- concentration at 8 h [6]: 1.22 µM
- concentration at 8 h [7]: 1.95 µM

Structure (SMILES): COc1c(C(C)(C)C)cc(N2CCCNC2=O)c2ncc(-c3ccc(NS(C)(=O)=O)cc3)cc12 [Compound 43]
- decrease in potency against GT-1a ([2]; vs dihydrouracil 42): 14 fold
- decrease in potency against GT-1b ([3]; vs dihydrouracil 42): 6 fold

Structure (SMILES): COc1c(C(C)(C)C)cc(-c2cn(C)c(=O)[nH]c2=O)c2ncc(-c3ccc(NS(C)(=O)=O)cc3)cc12 [Compound 44]
- increase in potency against both genotypes with respect to quinoline 35 ([2]; replicon GT-1a and GT-1b): ~ 2 fold

Structure (SMILES): COc1ccc(-c2cc(C(C)(C)C)c(OC)c3cc(N4CC[C@H](CNS(C)(=O)=O)C4)cnc23)c(=O)[nH]1 [Compound 50, N-[[(3S)-1-[6-tert-butyl-5-methoxy-8-(6-methoxy-2-oxo-1H-pyridin-3-yl)-3-quinolyl]pyrrolidin-3-yl]methyl]methanesulfonamide]
- concentration at 8 h [6]: 3.5 µM

Structure (SMILES): COc1c(C2(C(F)F)CC2)cc(-n2ccc(=O)[nH]c2=O)c2ncc(-c3ccc(NS(C)(=O)=O)cc3)cc12 [Compound 53, N-[4-[6-[1-(Difluoromethyl)cyclopropyl]-8-(2,4-dioxopyrimidin-1-yl)-5-methoxy-3-quinolyl]phenyl]methanesulfonamide]
- improvement in potency with respect to compounds 51 and 52 ([2]; replicon GT-1a and GT-1b): 3- to 9 fold

Structure (SMILES): CCC[C@H](NC(=O)[C@@H]1[C@H]2CCC[C@H]2CN1C(=O)[C@@H](NC(=O)[C@@H](NC(=O)c1cnccn1)C1CCCCC1)C(C)(C)C)C(=O)C(=O)NC1CC1 [Telaprevir]
- SVR rates [1]: up to 75%

— PMC3954946 (Journal of medicinal chemistry, 2013)
